Data reported in ChEMBL document CHEMBL1764979, “Nucleoside transport inhibitors: structure-activity relationships for pyrimido[5,4-d]pyrimidine derivatives that potentiate pemetrexed cytotoxicity in the presence of α1-acid glycoprotein” (J Med Chem, 2011).
pIC50: −log10 of the molar value. Calls of active or inactive are those of the source. The calls are words filed in the database; no cut-off is given here.

Tests used:
L1210 [1] = settings: Mus musculus, at 1 µM
L1210 [2] = assay: Inhibition of ENT-mediated [3H]thymidine incorporation in mouse L1210 cells at 1 uM by liquid scintillation counting; type: cell-based; settings: in the assay text read “transport” for “incorporation”
How it was run: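 3H-TdR transport into murine L1210 leukaemia cells with inhibitor at 1.0 μM, tested with and without AGP (5 mg/mL). Mean and SD of three independent experiments.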

[3] = Chemical stability of the compound; type: physicochemical
COR-L23 [4] = assay: Inhibition of ENT-mediated [3H]thymidine incorporation in human COR-L23 cells at 0.1 uM by liquid scintillation counting; type: cell-based
How it was run: (§1)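 Log-phase COR-L23 cells were seeded at 2 × 10^4/well, left overnight, PBS-washed and given serum-free medium with inhibitor. 3H-TdR was added (final 100 nM, 6.2 GBq/mmol) for 2 h at 37 °C. Cells were washed in ice-cold PBS, lysed in 0.5 M NaOH for 30 min, harvested onto glass-fibre filters with TCA/water/MeOH rinses, and scintillation counted. Mean ± SD of three independent experiments.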

[5] = Inhibition of ENT-mediated [3H]thymidine incorporation in human COR-L23 cells by liquid scintillation counting; type: cell-based; settings: COR-L23, 2 h
How it was run: as §1

COR-L23 [6] = assay: Inhibition of ENT-mediated [3H]thymidine incorporation in human COR-L23 cells at 1 uM by liquid scintillation counting; type: cell-based
How it was run: as §1

COR-L23 [7] = assay: Potentiation of pemetrexed-induced growth inhibitory activity in human COR-L23 cells at 1 uM by SRB assay in presence of thymidine and hypoxanthine; type: functional; parameters: scale not given: the % may be the effect or the level left
How it was run: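 COR-L23 cells in RPMI 1640 with 10% FCS were seeded at 1 × 10^3/well and allowed to attach overnight. They were then given pemetrexed 200 nM, ± TdR 1 μM and HPX 10 μM (1% DMSO), ± inhibitor 1 μM, for three doublings, then fixed and read by SRB. % reversal = (growth arrest with pemetrexed + TdR/HPX + inhibitor)/(growth arrest with pemetrexed alone) × 100. Three independent experiments.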

[8] = Aqueous solubility of the compound; type: physicochemical; settings: buffer

COc1ccc(CNc2nc(NCC(C)OC(=O)[C@@H](NC(=O)OC(C)(C)C)C(C)C)nc3c(NCc4ccc(OC)c(OC)c4)nc(NCC(C)O)nc23)cc1OC (some centres undefined)
inhibition (L1210 [1]): inactive

COc1ccc(CNc2nc(NCC(C)OC(=O)CCC(=O)O)nc3c(NCc4ccc(OC)c(OC)c4)nc(NCC(C)O)nc23)cc1OC (centres undefined)
inhibition (L1210 [1]): Active

CCOC(=O)CNC(=O)OC(C)CNc1nc(NCc2ccc(OC)c(OC)c2)c2nc(NCC(C)OC(=O)NCC(=O)OCC)nc(NCc3ccc(OC)c(OC)c3)c2n1 (centres undefined)
inhibition (L1210 [2]): > 90%
Stability [3]: Unstable

COC(=O)[C@@H](NC(=O)OC(C)CNc1nc(NCc2ccc(OC)c(OC)c2)c2nc(NCC(C)O)nc(NCc3ccc(OC)c(OC)c3)c2n1)C(C)C (some centres undefined)
inhibition (COR-L23 [4]): 79%
pIC50 [5]: 8.15
inhibition (COR-L23 [6]): 95%
Stability [3]: Unstable

COc1ccc(CNc2nc(NCC(C)OC(=O)Nc3ccccc3)nc3c(NCc4ccc(OC)c(OC)c4)nc(NCC(C)OC(=O)CCC(=O)O)nc23)cc1OC (centres undefined)
inhibition (COR-L23 [4]): 75%
pIC50 [5]: 8.15
Activity (COR-L23 [7]): >100%
inhibition (COR-L23 [6]): 94%
Stability [3]: Unstable

COc1ccc(NC(=O)OC(C)CNc2nc(NCc3ccc(OC)c(OC)c3)c3nc(NCC(C)OC(=O)Nc4ccc(OC)cc4)nc(NCc4ccc(OC)c(OC)c4)c3n2)cc1 (centres undefined)
Stability [3]: Stable

COc1ccc(CNc2nc(NCC(C)OC(=O)[C@@H](NC(=O)OC(C)(C)C)C(C)C)nc3c(NCc4ccc(OC)c(OC)c4)nc(NCC(C)OC(=O)[C@@H](NC(=O)OC(C)(C)C)C(C)C)nc23)cc1OC (some centres undefined)
inhibition (L1210 [1]): inactive

COc1ccc(CNc2nc(NCC(C)OC(=O)Nc3ccccc3)nc3c(NCc4ccc(OC)c(OC)c4)nc(NCC(O)CO)nc23)cc1OC (centres undefined)
inhibition (COR-L23 [4]): 69%
pIC50 [5]: 8.00
Activity (COR-L23 [7]): >100%
inhibition (COR-L23 [6]): 91%

OCCN(CCO)c1nc(N2CCCCC2)c2nc(N(CCO)CCO)nc(N3CCCCC3)c2n1 [DIPYRIDAMOLE]
inhibition (COR-L23 [4]): 78%
pIC50 [5]: 7.82
Activity (COR-L23 [7]): >100%
inhibition (COR-L23 [6]): 96%

CCOC(=O)CNC(=O)OC(C)CNc1nc(NCc2ccc(OC)c(OC)c2)c2nc(NCC(C)O)nc(NCc3ccc(OC)c(OC)c3)c2n1 (centres undefined)
inhibition (COR-L23 [4]): 85%
inhibition (L1210 [2]): > 90%
pIC50 [5]: 7.23
inhibition (L1210 [1]): Active
inhibition (COR-L23 [6]): 94%
Stability [3]: Unstable

CCOC(=O)[C@H](C)NC(=O)OC(C)CNc1nc(NCc2ccc(OC)c(OC)c2)c2nc(NCC(C)OC(=O)N[C@@H](C)C(=O)OCC)nc(NCc3ccc(OC)c(OC)c3)c2n1 (some centres undefined)
solubility [8]: Insoluble
Stability [3]: Unstable

COc1ccc(CNc2nc(NCC(C)OC(=O)Nc3ccccc3)nc3c(NCc4ccc(OC)c(OC)c4)nc(NCC(C)O)nc23)cc1OC (centres undefined)
inhibition (COR-L23 [4]): 81%
inhibition (L1210 [2]): Active
pIC50 [5]: 8.10
Activity (COR-L23 [7]): >100%
inhibition (L1210 [1]): Active
inhibition (COR-L23 [6]): 97%
Stability [3]: Stable

COc1ccc(CNc2nc(NCC(C)OC(=O)Nc3ccc(C(F)(F)F)cc3)nc3c(NCc4ccc(OC)c(OC)c4)nc(NCC(C)O)nc23)cc1OC (centres undefined)
inhibition (COR-L23 [4]): 75%
inhibition (L1210 [2]): Active
pIC50 [5]: 7.17
Activity (COR-L23 [7]): >100%
inhibition (L1210 [1]): Active
inhibition (COR-L23 [6]): 93%
Stability [3]: Stable

CCOC(=O)[C@H](C)NC(=O)OC(C)CNc1nc(NCc2ccc(OC)c(OC)c2)c2nc(NCC(C)O)nc(NCc3ccc(OC)c(OC)c3)c2n1 (some centres undefined)
inhibition (COR-L23 [4]): 39%
pIC50 [5]: 6.36
inhibition (COR-L23 [6]): 68%
Stability [3]: Unstable

COc1ccc(CNc2nc(NC[C@H](C)O)nc3c(NCc4ccc(OC)c(OC)c4)nc(NC[C@H](C)O)nc23)cc1OC
inhibition (COR-L23 [4]): 68%
pIC50 [5]: 7.51
inhibition (COR-L23 [6]): 93%

COc1ccc(CNc2nc(NCC(C)OC(=O)[C@@H](N)C(C)C)nc3c(NCc4ccc(OC)c(OC)c4)nc(NCC(C)O)nc23)cc1OC.Cl (some centres undefined)
inhibition (COR-L23 [4]): 64%
pIC50 [5]: 7.41
Activity (COR-L23 [7]): >100%
inhibition (COR-L23 [6]): 89%

COc1ccc(CNc2nc(NCC(C)OC(=O)Nc3ccccc3)nc3c(NCc4ccc(OC)c(OC)c4)nc(NCC(C)OC(=O)Nc4ccccc4)nc23)cc1OC (centres undefined)
Stability [3]: Stable

COc1ccc(CNc2nc(NCC(C)OC(=O)Nc3ccccc3)nc3c(NCc4ccc(OCCN5CCOCC5)c(OC)c4)nc(NCC(C)O)nc23)cc1OC (centres undefined)
inhibition (COR-L23 [4]): 80%
pIC50 [5]: 7.66
Activity (COR-L23 [7]): >100%
inhibition (COR-L23 [6]): 97%

COc1ccc(NC(=O)OC(C)CNc2nc(NCc3ccc(OC)c(OC)c3)c3nc(NCC(C)O)nc(NCc4ccc(OC)c(OC)c4)c3n2)cc1 (centres undefined)
inhibition (COR-L23 [4]): 84%
pIC50 [5]: 8.40
Activity (COR-L23 [7]): >100%
inhibition (COR-L23 [6]): 98%
Stability [3]: Stable

COc1ccc(CNc2nc(NCC(C)OC(=O)[C@@H](N)C(C)C)nc3c(NCc4ccc(OC)c(OC)c4)nc(NCC(C)OC(=O)Nc4ccccc4)nc23)cc1OC (some centres undefined)
inhibition (COR-L23 [4]): 68%
pIC50 [5]: 7.36
Activity (COR-L23 [7]): >100%
inhibition (COR-L23 [6]): 92%

COc1ccc(CNc2nc(NCC(C)O)nc3c(NCc4ccc(OC)c(OC)c4)nc(NCC(C)O)nc23)cc1OC (centres undefined)
inhibition (COR-L23 [4]): 66%
inhibition (L1210 [2]): > 90%
pIC50 [5]: 7.59
Activity (COR-L23 [7]): >100%
inhibition (L1210 [1]): Active
inhibition (COR-L23 [6]): 90%
Stability [3]: Stable

C=CCOc1ccc(CNc2nc(NCC(C)O)nc3c(NCc4ccc(OC)c(OC)c4)nc(NCC(C)O)nc23)cc1OC (centres undefined)
inhibition (COR-L23 [4]): 81%
pIC50 [5]: 7.85
inhibition (COR-L23 [6]): 96%

COc1ccc(CNc2nc(NCC(C)OC(=O)Nc3ccc(C(F)(F)F)cc3)nc3c(NCc4ccc(OC)c(OC)c4)nc(NCC(C)OC(=O)Nc4ccc(C(F)(F)F)cc4)nc23)cc1OC (centres undefined)
inhibition (L1210 [2]): inactive
Stability [3]: Stable

COc1ccc(CNc2nc(NCC(C)OC(=O)[C@@H](N)C(C)C)nc3c(NCc4ccc(OC)c(OC)c4)nc(NCC(C)OC(=O)[C@@H](N)C(C)C)nc23)cc1OC.Cl.Cl (some centres undefined)
inhibition (COR-L23 [4]): 59%
pIC50 [5]: 7.15
Activity (COR-L23 [7]): >100%
inhibition (L1210 [1]): Active
inhibition (COR-L23 [6]): 87%

CCOC(=O)[C@H](Cc1ccccc1)NC(=O)OC(C)CNc1nc(NCc2ccc(OC)c(OC)c2)c2nc(NCC(C)OC(=O)N[C@@H](Cc3ccccc3)C(=O)OCC)nc(NCc3ccc(OC)c(OC)c3)c2n1 (some centres undefined)
solubility [8]: Insoluble
Stability [3]: Unstable

CCOC(=O)[C@H](Cc1ccccc1)NC(=O)OC(C)CNc1nc(NCc2ccc(OC)c(OC)c2)c2nc(NCC(C)O)nc(NCc3ccc(OC)c(OC)c3)c2n1 (some centres undefined)
Stability [3]: Unstable

COc1ccc(CNc2nc(NCC(C)OC(=O)Nc3ccc([N+](=O)[O-])cc3)nc3c(NCc4ccc(OC)c(OC)c4)nc(NCC(C)OC(=O)Nc4ccc([N+](=O)[O-])cc4)nc23)cc1OC (centres undefined)
inhibition (L1210 [2]): inactive
Stability [3]: Stable

COc1ccc(CNc2nc(NCC(C)OC(=O)Nc3ccc([N+](=O)[O-])cc3)nc3c(NCc4ccc(OC)c(OC)c4)nc(NCC(C)O)nc23)cc1OC (centres undefined)
inhibition (COR-L23 [4]): 84%
inhibition (L1210 [2]): Active
pIC50 [5]: 7.22
Activity (COR-L23 [7]): >100%
inhibition (L1210 [1]): Active
inhibition (COR-L23 [6]): 96%
Stability [3]: Stable

COc1ccc(CNc2nc(NCC(C)OP(=O)(O)O)nc3c(NCc4ccc(OC)c(OC)c4)nc(NCC(C)OC(=O)Nc4ccccc4)nc23)cc1OC (centres undefined)
inhibition (COR-L23 [4]): 53%
pIC50 [5]: 6.66
inhibition (COR-L23 [6]): 75%
Stability [3]: Unstable

COc1ccc(CNc2nc(NCC(C)OC(=O)CCC(=O)O)nc3c(NCc4ccc(OC)c(OC)c4)nc(NCC(C)OC(=O)CCC(=O)O)nc23)cc1OC (centres undefined)
inhibition (L1210 [1]): inactive
